# In ChEMBL document CHEMBL2157921, “Identification of novel 3,5-diarylpyrazoline derivatives containing salicylamide moiety as potential anti-melanoma agents” (Bioorg Med Chem Lett, 2012):
# What was measured:
# [1] = Inhibition of mouse full length GST-tagged BRAF V600E mutant using MEK1 as substrate incubated for 1 hr prior to substrate addition measured after 25 min by gel electrophoresis
# Procedure, shortened: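 Kinase activity was read out as BRAF V600E-mediated phosphorylation of MEK. Results are given as IC50 values.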
# [2] = Antiproliferative activity against human WM266.4 cells expressing BRAF V600E mutant after 24 hrs by MTT assay; format: functional; conditions: WM 266-4, 24 h
# [3] = target: Serine/threonine-protein kinase B-raf (Homo sapiens, UniProt P15056, V600E); experiment: Inhibition of BRAF V600E mutant in human WM266.4 cells assessed as inhibition of ERK1/2 phosphorylation by ELISA; format: cell-based
# Serine/threonine-protein kinase B-raf, sequence (P15056 2-766 V600E limits assumed): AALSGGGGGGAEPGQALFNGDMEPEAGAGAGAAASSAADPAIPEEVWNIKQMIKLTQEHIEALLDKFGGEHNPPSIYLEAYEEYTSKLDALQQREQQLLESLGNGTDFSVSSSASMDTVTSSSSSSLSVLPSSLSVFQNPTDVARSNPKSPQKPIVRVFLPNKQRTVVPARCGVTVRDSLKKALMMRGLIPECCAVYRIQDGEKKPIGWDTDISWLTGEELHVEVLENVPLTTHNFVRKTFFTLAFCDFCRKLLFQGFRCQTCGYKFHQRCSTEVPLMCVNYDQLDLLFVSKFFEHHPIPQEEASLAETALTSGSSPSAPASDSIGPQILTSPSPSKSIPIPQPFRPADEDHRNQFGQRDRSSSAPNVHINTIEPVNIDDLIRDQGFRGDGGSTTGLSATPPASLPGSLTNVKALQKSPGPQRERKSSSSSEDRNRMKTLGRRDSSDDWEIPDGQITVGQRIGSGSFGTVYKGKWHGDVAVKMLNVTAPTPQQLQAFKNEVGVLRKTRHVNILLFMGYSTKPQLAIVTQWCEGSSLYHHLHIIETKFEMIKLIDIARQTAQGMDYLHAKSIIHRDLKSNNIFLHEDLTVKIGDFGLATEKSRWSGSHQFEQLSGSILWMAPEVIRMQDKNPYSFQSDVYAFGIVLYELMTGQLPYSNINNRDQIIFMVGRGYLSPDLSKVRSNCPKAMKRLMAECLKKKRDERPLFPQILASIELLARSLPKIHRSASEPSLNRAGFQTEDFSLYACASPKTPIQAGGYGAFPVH
# [4] = target: Epidermal growth factor receptor (Homo sapiens, UniProt P00533); experiment: Inhibition of EGFR
# Epidermal growth factor receptor, sequence (P00533 whole entry): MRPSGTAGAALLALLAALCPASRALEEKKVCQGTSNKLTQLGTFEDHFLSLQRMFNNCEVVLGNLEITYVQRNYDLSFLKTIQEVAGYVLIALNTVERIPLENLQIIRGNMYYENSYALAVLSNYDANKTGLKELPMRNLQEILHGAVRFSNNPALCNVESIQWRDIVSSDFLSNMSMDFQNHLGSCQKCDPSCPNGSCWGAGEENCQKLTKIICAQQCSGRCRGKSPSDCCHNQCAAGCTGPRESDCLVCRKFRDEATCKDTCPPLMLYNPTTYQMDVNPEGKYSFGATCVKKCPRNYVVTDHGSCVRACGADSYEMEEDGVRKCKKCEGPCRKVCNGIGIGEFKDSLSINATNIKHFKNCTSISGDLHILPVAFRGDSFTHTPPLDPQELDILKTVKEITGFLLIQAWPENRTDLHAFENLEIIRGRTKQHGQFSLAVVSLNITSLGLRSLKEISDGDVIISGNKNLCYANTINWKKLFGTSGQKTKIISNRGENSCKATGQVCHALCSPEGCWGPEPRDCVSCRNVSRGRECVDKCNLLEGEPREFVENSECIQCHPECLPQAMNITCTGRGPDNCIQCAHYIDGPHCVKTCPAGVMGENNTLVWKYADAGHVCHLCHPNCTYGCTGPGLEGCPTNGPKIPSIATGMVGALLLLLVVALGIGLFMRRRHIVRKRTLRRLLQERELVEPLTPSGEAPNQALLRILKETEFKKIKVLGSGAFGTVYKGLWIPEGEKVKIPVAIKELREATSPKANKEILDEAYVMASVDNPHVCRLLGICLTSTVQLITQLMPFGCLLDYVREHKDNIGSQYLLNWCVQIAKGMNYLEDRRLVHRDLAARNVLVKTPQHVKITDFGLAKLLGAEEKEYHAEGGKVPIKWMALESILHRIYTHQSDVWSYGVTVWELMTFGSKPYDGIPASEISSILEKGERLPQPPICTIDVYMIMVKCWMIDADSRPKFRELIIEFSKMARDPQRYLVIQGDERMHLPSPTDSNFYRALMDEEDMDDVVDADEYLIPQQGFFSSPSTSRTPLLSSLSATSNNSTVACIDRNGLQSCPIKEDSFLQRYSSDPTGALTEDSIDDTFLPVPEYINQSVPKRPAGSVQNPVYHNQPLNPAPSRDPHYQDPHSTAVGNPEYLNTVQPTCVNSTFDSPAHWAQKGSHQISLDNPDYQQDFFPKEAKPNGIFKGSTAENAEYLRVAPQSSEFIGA
# [5] = Antiproliferative activity against human WM1361 cells expressing wild type BRAF after 24 hrs by MTT assay; format: functional, cell-based; conditions: WM1361, 24 h
# [6] = target: Receptor tyrosine-protein kinase erbB-2 (Homo sapiens, UniProt P04626); experiment: Inhibition of HER2
# Receptor tyrosine-protein kinase erbB-2, sequence (P04626 whole entry): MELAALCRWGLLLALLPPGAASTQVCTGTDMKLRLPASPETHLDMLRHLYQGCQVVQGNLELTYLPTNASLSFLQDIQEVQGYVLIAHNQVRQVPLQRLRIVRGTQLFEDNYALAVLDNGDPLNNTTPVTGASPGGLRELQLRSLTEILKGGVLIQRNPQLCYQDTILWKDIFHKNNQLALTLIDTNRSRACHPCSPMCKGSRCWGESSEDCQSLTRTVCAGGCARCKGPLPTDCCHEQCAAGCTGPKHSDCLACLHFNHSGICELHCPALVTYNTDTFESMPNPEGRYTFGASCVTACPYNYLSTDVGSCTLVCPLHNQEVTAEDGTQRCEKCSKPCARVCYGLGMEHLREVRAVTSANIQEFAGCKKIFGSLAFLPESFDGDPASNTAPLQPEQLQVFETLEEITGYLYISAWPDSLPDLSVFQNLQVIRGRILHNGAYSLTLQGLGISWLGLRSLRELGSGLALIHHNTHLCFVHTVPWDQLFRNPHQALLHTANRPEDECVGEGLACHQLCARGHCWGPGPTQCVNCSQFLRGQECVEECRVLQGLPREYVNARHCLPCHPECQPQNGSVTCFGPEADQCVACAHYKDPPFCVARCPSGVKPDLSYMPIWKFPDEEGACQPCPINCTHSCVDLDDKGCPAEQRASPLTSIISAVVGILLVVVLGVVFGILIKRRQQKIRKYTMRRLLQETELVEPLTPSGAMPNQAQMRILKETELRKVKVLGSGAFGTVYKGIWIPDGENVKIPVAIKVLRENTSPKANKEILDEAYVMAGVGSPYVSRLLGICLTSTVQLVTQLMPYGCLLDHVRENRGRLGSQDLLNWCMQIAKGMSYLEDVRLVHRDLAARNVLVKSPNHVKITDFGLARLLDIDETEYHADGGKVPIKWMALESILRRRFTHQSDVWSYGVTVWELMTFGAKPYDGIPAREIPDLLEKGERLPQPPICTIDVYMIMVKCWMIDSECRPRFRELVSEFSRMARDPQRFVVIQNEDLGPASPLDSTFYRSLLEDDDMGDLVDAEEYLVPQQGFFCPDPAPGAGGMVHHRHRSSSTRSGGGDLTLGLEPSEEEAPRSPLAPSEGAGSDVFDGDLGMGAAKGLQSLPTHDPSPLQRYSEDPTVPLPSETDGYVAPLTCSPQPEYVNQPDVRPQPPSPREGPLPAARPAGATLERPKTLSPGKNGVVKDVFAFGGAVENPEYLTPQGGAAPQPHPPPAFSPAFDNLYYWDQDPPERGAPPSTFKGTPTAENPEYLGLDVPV
# Aurora kinase A = target: T1, Aurora kinase A (Homo sapiens, UniProt O14965); experiment: Inhibition of human recombinant Aurora A kinase using PLK as substrate incubated for 15 mins prior to substrate addition measured after 60 mins by immunofluorescence method
# T1 sequence (O14965 whole entry): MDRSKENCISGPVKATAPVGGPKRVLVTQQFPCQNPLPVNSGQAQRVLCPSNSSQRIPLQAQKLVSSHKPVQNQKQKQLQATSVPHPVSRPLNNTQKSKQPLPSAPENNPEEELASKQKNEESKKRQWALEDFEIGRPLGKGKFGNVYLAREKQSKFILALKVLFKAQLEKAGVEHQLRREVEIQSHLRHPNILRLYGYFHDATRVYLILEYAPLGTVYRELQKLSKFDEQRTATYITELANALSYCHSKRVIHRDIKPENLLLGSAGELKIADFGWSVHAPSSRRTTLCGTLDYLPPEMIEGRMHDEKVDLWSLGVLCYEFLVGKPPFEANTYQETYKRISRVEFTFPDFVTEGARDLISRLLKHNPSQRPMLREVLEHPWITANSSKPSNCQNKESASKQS
# [7] = target: Vascular endothelial growth factor receptor 2 (Homo sapiens, UniProt P35968); experiment: Inhibition of VEGFR2 using gastrin as substrate after 60 mins by immunofluorescence method
# Vascular endothelial growth factor receptor 2, sequence (P35968 whole entry): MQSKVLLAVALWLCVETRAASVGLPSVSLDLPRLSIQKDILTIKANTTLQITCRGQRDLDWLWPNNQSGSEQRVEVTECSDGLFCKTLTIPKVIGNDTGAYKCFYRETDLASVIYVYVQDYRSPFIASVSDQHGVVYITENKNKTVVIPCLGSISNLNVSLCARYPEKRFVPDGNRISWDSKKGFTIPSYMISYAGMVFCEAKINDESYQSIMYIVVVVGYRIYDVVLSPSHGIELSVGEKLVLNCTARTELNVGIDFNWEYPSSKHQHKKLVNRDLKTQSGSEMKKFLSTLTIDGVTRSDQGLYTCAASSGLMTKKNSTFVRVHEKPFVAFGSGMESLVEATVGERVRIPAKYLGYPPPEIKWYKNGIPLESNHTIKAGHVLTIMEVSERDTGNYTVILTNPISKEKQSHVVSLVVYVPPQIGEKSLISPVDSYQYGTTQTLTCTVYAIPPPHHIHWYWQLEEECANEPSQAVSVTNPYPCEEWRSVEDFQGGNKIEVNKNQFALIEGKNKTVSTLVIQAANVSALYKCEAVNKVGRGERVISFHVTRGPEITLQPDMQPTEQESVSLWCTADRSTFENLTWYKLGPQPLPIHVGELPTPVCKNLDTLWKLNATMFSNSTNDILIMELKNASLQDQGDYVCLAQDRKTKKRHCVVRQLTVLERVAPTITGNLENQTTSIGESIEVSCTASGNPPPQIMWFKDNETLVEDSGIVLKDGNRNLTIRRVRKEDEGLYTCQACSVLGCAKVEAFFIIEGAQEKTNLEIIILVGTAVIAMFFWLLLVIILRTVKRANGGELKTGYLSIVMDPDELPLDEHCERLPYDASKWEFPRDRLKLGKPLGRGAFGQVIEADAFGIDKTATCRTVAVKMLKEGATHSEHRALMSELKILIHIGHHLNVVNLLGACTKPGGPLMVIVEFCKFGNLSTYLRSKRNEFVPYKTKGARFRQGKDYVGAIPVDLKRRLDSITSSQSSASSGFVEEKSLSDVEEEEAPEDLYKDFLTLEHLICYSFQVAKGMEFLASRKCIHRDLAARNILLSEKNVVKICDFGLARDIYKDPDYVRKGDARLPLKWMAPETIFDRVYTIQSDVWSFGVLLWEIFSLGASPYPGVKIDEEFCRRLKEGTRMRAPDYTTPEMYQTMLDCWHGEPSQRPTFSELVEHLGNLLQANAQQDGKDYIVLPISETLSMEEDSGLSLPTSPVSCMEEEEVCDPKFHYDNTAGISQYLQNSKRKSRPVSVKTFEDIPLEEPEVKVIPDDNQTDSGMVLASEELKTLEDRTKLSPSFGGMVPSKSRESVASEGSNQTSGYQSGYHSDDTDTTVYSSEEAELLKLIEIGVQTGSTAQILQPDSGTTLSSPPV
# [8] = Inhibition of bovine FAK isolated from brain after 20 mins by turbidimetric analysis; design: species or system Bos taurus
IC50 [1],Compound,GI50 [2],other results
7.04 µM,COc1ccc(C2=NN(C(=O)c3ccc(Cl)cc3O)C(c3ccc(OC)cc3)C2)cc1 (centres undefined),13.3 µM,–
5.69 µM,COc1ccc(C2=NN(C(=O)c3cc(Cl)ccc3O)C(c3ccc(OCc4ccccc4)cc3)C2)cc1 (centres undefined),12.9 µM,–
5.01 µM,COc1ccc(C2=NN(C(=O)c3ccc(Cl)cc3O)C(c3ccc(OCc4ccccc4)cc3)C2)cc1 (centres undefined),7.89 µM,–
4.1 µM,COc1ccc(C2=NN(C(=O)c3cc(I)ccc3O)C(c3ccc(Br)cc3)C2)cc1 (centres undefined),7.35 µM,–
0.57 µM,COc1ccc(C2=NN(C(=O)c3cc(Cl)ccc3O)C(c3ccc(Cl)cc3)C2)cc1 (centres undefined),1.52 µM,–
1.21 µM,COc1ccc(C2=NN(C(=O)c3cc(Br)ccc3O)C(c3ccc(Cl)cc3)C2)cc1 (centres undefined),2.39 µM,–
1.38 µM,COc1ccc(C2=NN(C(=O)c3ccc(Cl)cc3O)C(c3ccc(Br)cc3)C2)cc1 (centres undefined),2.89 µM,–
3.72 µM,COc1ccc(C2=NN(C(=O)c3cc(OC)ccc3O)C(c3ccc(Cl)cc3)C2)cc1 (centres undefined),5.04 µM,–
4.92 µM,COc1ccc(C2=NN(C(=O)c3cc(Br)ccc3O)C(c3ccc(OC)cc3)C2)cc1 (centres undefined),18.4 µM,–
13.3 µM,COc1ccc(C2=NN(C(=O)c3cc(I)ccc3O)C(c3ccc(OC)cc3)C2)cc1 (centres undefined),15.6 µM,–
6.94 µM,COc1ccc(C2=NN(C(=O)c3cc(OC)ccc3O)C(c3ccc(Br)cc3)C2)cc1 (centres undefined),12.9 µM,–
0.16 µM,COc1ccc(C2=NN(C(=O)c3ccc(Cl)cc3O)C(c3ccc(Cl)cc3)C2)cc1 (centres undefined),0.24 µM,IC50 [3]: 0.81 µM; IC50 [4]: 10.5 µM; GI50 [5]: 12.1 µM; IC50 [6]: > 25 µM; IC50 (Aurora kinase A): > 25 µM; IC50 [7]: > 25 µM; IC50 [8]: > 25 µM
2.51 µM,COc1ccc(C2=NN(C(=O)c3cc(Cl)ccc3O)C(c3ccc(Br)cc3)C2)cc1 (centres undefined),3.48 µM,–
1.3 µM,COc1ccc(C2=NN(C(=O)c3cc(I)ccc3O)C(c3ccc(Cl)cc3)C2)cc1 (centres undefined),3.27 µM,–
5.9 µM,COc1ccc(C2=NN(C(=O)c3cc(I)ccc3O)C(c3ccc(OCc4ccccc4)cc3)C2)cc1 (centres undefined),13 µM,–
8.38 µM,COc1ccc(C2=NN(C(=O)c3cc(OC)ccc3O)C(c3ccc(OC)cc3)C2)cc1 (centres undefined),> 20 µM,–
10.3 µM,COc1ccc(C2=NN(C(=O)c3cc(OC)ccc3O)C(c3ccc(OCc4ccccc4)cc3)C2)cc1 (centres undefined),13.9 µM,–
3.69 µM,COc1ccc(C2=NN(C(=O)c3cc(Br)ccc3O)C(c3ccc(Br)cc3)C2)cc1 (centres undefined),7.4 µM,–
0.06 µM,CNC(=O)c1cc(Oc2ccc(NC(=O)Nc3ccc(Cl)c(C(F)(F)F)c3)cc2)ccn1 [SORAFENIB],8.1 µM,–
7.22 µM,COc1ccc(C2=NN(C(=O)c3cc(Br)ccc3O)C(c3ccc(OCc4ccccc4)cc3)C2)cc1 (centres undefined),12.9 µM,–
9.3 µM,COc1ccc(C2=NN(C(=O)c3cc(Cl)ccc3O)C(c3ccc(OC)cc3)C2)cc1 (centres undefined),12.6 µM,–
